Source: ChEMBL document CHEMBL1154735, “A strategy to minimize reactive metabolite formation: discovery of (S)-4-(1-cyclopropyl-2-methoxyethyl)-6-[6-(difluoromethoxy)-2,5-dimethylpyridin-3-ylamino]-5-oxo-4,5-dihydropyrazine-2-carbonitrile as a potent, orally bioavailable corticotropin-releasing factor-1 receptor antagonist” (J Med Chem, 2009)
≈ marks a conversion by molar mass, not a printed value.

Assays:
[1] = Metabolic stability in rat liver microsomes assessed as compound remaining at 3 uM after 10 mins by HPLC/UV/MS analysis; format: ADME, Microsome; details: read-out: Stability
How it was run: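 Pooled human or rat liver microsomes (1 mg/mL protein) with 3 μM compound and 1.3 mM NADPH in 100 mM sodium phosphate pH 7.4 at 37 °C; final 0.015% DMSO, 0.985% acetonitrile; stopped at 0 and 10 min, percent remaining by LC/MS/MS.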

[2] = Aqueous solubility at pH 6.5; format: physicochemical
Rattus norvegicus [3] = assay: Plasma free concentration in Sprague-Dawley rat at 0.56 mg/kg, po after 1 to 3 hrs by LC/MS/MS analysis; format: ADME, organism-based; set-up: dose 0.56 mg/kg, route oral; details: in vivo
Rattus norvegicus [4] = assay: Total plasma concentration in Sprague-Dawley rat at 0.56 mg/kg, po after 1 to 3 hrs by LC/MS/MS analysis; format: ADME, organism-based; set-up: dose 0.56 mg/kg, route oral; details: in vivo
Liver microsomes = assay: Metabolic stability in NADPH-fortified human liver microsomes assessed as pyrazinone oxidation metabolite formation at 10 uM after 30 mins by HPLC/UV/MS analysis; format: ADME, Microsome; details: 0.5 h
How it was run: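 Pooled rat or human liver microsomes 1 mg/mL, 10 μM substrate, 100 mM potassium phosphate pH 7.4, 37 °C, started with NADPH-regenerating system (1.3 mM NADP+, 3.3 mM glucose-6-phosphate, 3.3 mM MgCl2, 0.5 U/mL G6PDH); GSH 5 mM in trapping runs. Sampled 0 and 30 min, acetonitrile quench; abundance as UV peak area (330–340 nm) fraction of all drug-related components by HPLC/UV/MS.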

[5] = AUC in Beagle dog at 2 mg/kg, po dosed as […] after 0.25 to 24 hrs by LC/MS/MS analysis; format: ADME, organism-based, Canis lupus familiaris; set-up: time upper 24 hr, time lower 0.25 hr, dose 2 mg/kg, route oral; details: in vivo
Rattus norvegicus [6] = assay: Anxiolytic activity in Sprague-Dawley rat assessed as decrease in exit latency at 1.8 mg/kg, po after 60 mins by defensive withdrawal test relative to control; format: functional; set-up: scale not given: the % may be the effect or the level left
How it was run: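 Rats placed in a darkened chamber within an open illuminated field; time to emerge measured 60 min after oral dosing (0.56–3 mg/kg), n = 8; percent decrease in exit latency versus vehicle-treated animals, p < 0.05 significance.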

[7] = Oral bioavailability in Beagle dog at 3 mg/kg, po dosed as aqueous suspension of Labrafil M 1944CS/DMAC/polysorbate 80, 85:10:5 (v/v) after 0.25 to 24 hrs by LC/MS/MS analysis; format: ADME, organism-based, Canis lupus familiaris; details: in vivo
How it was run: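 Fasted male beagle dogs dosed orally at 1 mL/kg: 2 mg/kg as 0.2% polysorbate 80 in 0.5% methylcellulose suspension (n = 4) or 3 mg/kg in Labrafil M 1944CS/DMAC/polysorbate 80 85:10:5 (n = 2). Femoral vein blood 0.25–24 h; plasma by LC/MS/MS.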

Rattus norvegicus [8] = assay: Ex vivo receptor occupancy of CRF1 receptor in Sprague-Dawley rat brain parietal assessed as inhibition of [125I]sauvagine binding at 1.8 mg/kg, po after 90 mins by autoradiography; format: functional; details: 1.5 h
[9] = Octanol-water partition coefficient, log D at pH 7.4; format: physicochemical
How it was run: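 Partitioning between octanol and water at pH 7.4.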

remaining at 10 min, 3 µM [1]: 70% | solubility [2]: 4 µg/mL (≈ 9.87 µM) | Cp(f) (Rattus norvegicus [3]): 0.84 nM | concentration (Rattus norvegicus [4]): 24 nM | Activity (Liver microsomes): < 1% | AUC [5]: 7.6 µM·h | bioavailability [7]: 70% | logD [9]: 3.9
SMILES: COC[C@H](C1CC1)n1cc(C#N)nc(Nc2cc(C)c(OC(F)F)nc2C)c1=O
Activity (Rattus norvegicus [6]): 60% | inhibition in vivo at 1.8 mg/kg (Rattus norvegicus [8]): 71%
